In data set [1] the test system is Mus musculus. Description: Hypothermia in mice after peroral administration. The data set is classed as functional.
A short description of data set [2]: Lethal dose in mice after perorla administration. The data set is classed as toxicity, organism-based. The following applies: mouse, in vivo, po.
Data set [3] relates to Rattus norvegicus. Description: Compound was assessed for its ability to block a conditioned avoidance response; Dose administered perorally is 20 mg/kg; 76-99%block. In kind it is functional. Particulars: route oral. The procedure, abridged: (§1)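 Lilly Wistar rats (120–130 g) trained in a shuttle box to cross on a 5-s buzzer, with mild shock if no response within 1 s of buzzer end. Only rats with a high conditioned response were used. Groups of five were dosed orally 1 h 50 min before the session, then habituated 10 min and tested 20 min. Shocks were scored as % of stimuli and graded 0–5.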

The test system of data set [4] is Rattus norvegicus. In words: Compound was assessed for its ability to produce catalepsy in rats; Dose administered perorally is 10 mg/kg; Group score is 4-7. In kind it is functional. The following applies: route oral. The method in brief: (§2)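 Groups of eight Lilly Wistar rats (180–190 g) were dosed orally, then checked at 0.5, 1, 1.5, 2, 3, 4 and 5 h. Front paws were placed on a 1.5-cm rod 7 cm above the table, and hold time was recorded up to 20 min. Each rat was scored 0–5 and its maximum scores were summed per group (maximum 40), then graded 0–4.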

Data set [5] relates to Rattus norvegicus. In words: Compound was assessed for its ability to produce catalepsy in rats; Dose administered perorally is 50 mg/kg; Group score is 8-15. In kind it is functional. Particulars: route oral. The procedure, abridged: as §2
Data set [6] relates to Rattus norvegicus. Description: Compound was assessed for its ability to block a conditioned avoidance response; Dose administered perorally is 25 mg/kg; 26-30%block. The data set is classed as functional. The following applies: route oral, in the assay text read “31-50%block” for “26-30%block”. The procedure, abridged: as §1
Data set [7] deals with Rattus norvegicus. In words: Compound was assessed for its ability to produce catalepsy in rats; Dose administered perorally is 50 mg/kg; Group score is 0-3. In kind it is functional. The following applies: route oral. The method in brief: as §2
Data set [8] has as its system Rattus norvegicus. In words: Compound was assessed for its ability to block a conditioned avoidance response; Dose administered intraperitoneally is 20 mg/kg; 31-50%block. The data set is classed as functional. The following applies: route intraperitoneal. The procedure, abridged: (§3)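 Shuttle-box conditioned avoidance in Lilly Wistar rats (120–130 g) pretrained to a 5-s buzzer with mild shock after a 1-s failure to respond. Groups of five had 10-min habituation and a 20-min test. Block was taken as shocks received as % of buzzer presentations and graded 0–5. Maximum dose was half the rotarod-disruption ED₅₀.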

Data set [9] concerns Rattus norvegicus. Description: Compound was assessed for its ability to block a conditioned avoidance response; Dose administered perorally is 10 mg/kg; no significant effect (0-25%block). In kind it is functional. Particulars: route oral. The procedure, abridged:
as §1

Data set [10] concerns Rattus norvegicus. Description: Compound was assessed for its ability to produce catalepsy in rats; Dose administered perorally is 20 mg/kg; Group score is 8-15. The data set is classed as functional. Particulars: route oral. The procedure, abridged:
as §2

Data set [11] concerns Rattus norvegicus. Description: Compound was assessed for its ability to block a conditioned avoidance response; Dose administered perorally is 10 mg/kg; 26-30%block. Particulars: route oral. In kind it is functional. The method in brief: as §1
The test system of data set [12] is Rattus norvegicus. In words: Compound was assessed for its ability to produce catalepsy in rats; Dose administered perorally is 8 mg/kg; Group score is 4-7. The data set is classed as functional. Particulars: route oral. The procedure, abridged:
as §2

Data set [13] relates to Rattus norvegicus. In words: Compound was assessed for its ability to block a conditioned avoidance response; Dose administered perorally is 4 mg/kg; 26-30%block. The data set is classed as functional. The following applies: route oral. The method in brief:
as §1

Data set [14] deals with Rattus norvegicus. Description: Compound was assessed for its ability to block a conditioned avoidance response; Dose administered intraperitoneally is 40 mg/kg; no significant effect (0-25%block). The data set is classed as functional. The following applies: route intraperitoneal. The method in brief: as §3
Data set [15] relates to Rattus norvegicus. Description: Compound was assessed for its ability to block a conditioned avoidance response; Dose administered perorally is 12.5 mg/kg; 76-99%block. In kind it is functional. Particulars: route oral. The method in brief:
as §1

Data set [16] deals with Rattus norvegicus. In words: Compound was assessed for its ability to block a conditioned avoidance response; Dose administered perorally is 10 mg/kg; 51-75%block. The data set is classed as functional. The following applies: route oral. The method in brief: as §1
Data set [17] relates to Rattus norvegicus. Description: Compound was assessed for its ability to produce catalepsy in rats; Dose administered perorally is 10 mg/kg; Group score is 8-15. Particulars: route oral. In kind it is functional. The method in brief: as §2
The subject of data set [18] is Rattus norvegicus. Description: Compound was assessed for its ability to produce catalepsy in rats; Dose administered perorally is 80; Group score is 8-15. In kind it is functional.
Data set [19] deals with Rattus norvegicus. Description: Compound was assessed for its ability to block a conditioned avoidance response; Dose administered perorally is 30 mg/kg; 51-75%block. In kind it is functional. The following applies: route oral. The procedure, abridged: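 Trained Lilly Wistar rats (120–130 g) in a shuttle box, 5-s buzzer with mild shock if no response within 1 s of buzzer end. Only high-responders used; groups of five dosed orally 1 h 50 min before test, 10-min habituation, then 20-min session. Block = shocks as % of stimuli presented, scored 0–5 (3 = 51–75% block).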

The test system of data set [20] is Rattus norvegicus. Description: Compound was assessed for its ability to block a conditioned avoidance response; Dose administered perorally is 8 mg/kg; 76-99%block. In kind it is functional. The following applies: route oral. The procedure, abridged:
as §1

Data set [21] has as its system Rattus norvegicus. In words: Compound was assessed for its ability to block a conditioned avoidance response; Dose administered perorally is 1.25 mg/kg; 51-75%block. In kind it is functional. The following applies: route oral. The procedure, abridged: as §1
Data set [22] deals with Rattus norvegicus. Description: Compound was assessed for its ability to produce catalepsy in rats; Dose administered perorally is 1.25 mg/kg; Group score is 16-30. The data set is classed as functional. Particulars: route oral. The procedure, abridged:
as §2

Data set [23] concerns Rattus norvegicus. In words: Compound was assessed for its ability to produce catalepsy in rats; Dose administered perorally is 25 mg/kg; Group score is 4-7. In kind it is functional. The following applies: route oral. The procedure, abridged: as §2
Data set [24] relates to Rattus norvegicus. In words: Compound was assessed for its ability to block a conditioned avoidance response; Dose administered perorally is 50 mg/kg; 51-75%block. Particulars: route oral. The data set is classed as functional. The method in brief:
as §1

Data set [25] relates to Rattus norvegicus. In words: Compound was assessed for its ability to block a conditioned avoidance response; Dose administered perorally is 2.5 mg/kg; 31-50%block. The data set is classed as functional. Particulars: route oral. The method in brief:
as §1

Data set [26] has as its system Rattus norvegicus. In words: Compound was assessed for its ability to produce catalepsy in rats; Dose administered perorally is 2.5 mg/kg; Group score is 31-40. The following applies: route oral. The data set is classed as functional. The method in brief: as §2

What is called LD50 is the dose expected to kill half of the subjects tested. In data set [1], `CCc1cc2c(s1)Nc1ccc(F)cc1N=C2N1CCN(CCO)CC1` showed an EDmin of 50 mg/kg. This compound showed a 50% lethal dose (LD50) in [2] of 400 mg/kg. Further, the Activity in data set [3] is on record as 4; in [4], 1.

`CCc1cc2c(s1)Nc1cc(C)ccc1N=C2N1CCN(C)CC1` displayed an EDmin in data set [1] of 50 mg/kg. For the same compound, in data set [2], the LD50 was determined as 150 mg/kg. Also, the Activity in [5] and in data set [6] was 2 each time.

In data set [1], `CCc1cc2c(s1)Nc1ccc(F)cc1N=C2NCCN1CCCC1` had an EDmin of 200 mg/kg. Besides, in data set [2], the 50% lethal dose (LD50) is over 400 mg/kg. The Activity in data set [7] was 0; in [8], 2.

In data set [1], `CCCN1CCN(C2=Nc3ccccc3Nc3sc(CC)cc32)CC1` returned an EDmin of 25 mg/kg. The same compound registered an LD50 in [2] of over 200 mg/kg. The Activity in [9] is listed as 0; in [10], 2.

For the compound `CN1CCN(C2=Nc3cc(F)ccc3Nc3sc(C(C)(C)C)cc32)CC1`, the EDmin in [1] was determined as 12.5 mg/kg. In addition, the 50% lethal dose (LD50) in data set [2] is over 400 mg/kg. In addition, the Activity in [11] and in data set [4] was 1 throughout.

In [1], `CCc1cc2c(s1)Nc1cc(F)ccc1N=C2N1CCN(C)CC1` gave an EDmin of 12.5 mg/kg. In data set [2], the LD50 amounted to 150 mg/kg. The Activity in data set [12] and in [13] was 1 in each case.

Regarding `CCc1cc2c(s1)Nc1ccc(F)cc1N=C2NCCCO`, in data set [1], the EDmin was over 200 mg/kg. This compound yielded an LD50 in data set [2] of 400 mg/kg. Also, in [14], the Activity is listed as 0.

In the case of `CCc1cc2c(s1)Nc1ccc(F)cc1N=C2N1CC[N+](C)([O-])CC1`, the EDmin in data set [1] was found to be 25 mg/kg. The compound also registered a median lethal dose (LD50) in data set [2] of 200 mg/kg. Also, the Activity in data set [15] is 4; in [4], 1.

`Cc1cc2c(s1)Nc1ccc(F)cc1N=C2N1CC[N+](C)([O-])CC1` yielded an EDmin in [1] of 6.25 mg/kg. In addition, the 50% lethal dose (LD50) in data set [2] is 200 mg/kg. The Activity in [16] is 3; in data set [17], 2.

The compound `CN1CCN(C2=Nc3cc(Cl)ccc3Nc3ccccc32)CC1` [CLOZAPINE] had an EDmin in data set [1] of 50 mg/kg. Moreover, the Activity in [18] stood at 2; in [19] it was 3.

In data set [1], `Cc1cc2c(s1)Nc1ccc(F)cc1N=C2N1CCN(C)CC1` [FLUMEZAPINE] had an EDmin of 3 mg/kg. Moreover, the median lethal dose (LD50) in data set [2] came to 200 mg/kg. Further, the figures for the Activity in data set [12] and in data set [20] were 1 and 4, respectively.

`O=C(CCCN1CCC(O)(c2ccc(Cl)cc2)CC1)c1ccc(F)cc1` [HALOPERIDOL] came in with an EDmin in [1] of 3 mg/kg. In data set [2], the median lethal dose (LD50) is over 100 mg/kg. Besides, the Activity in data set [21] and in data set [22] was 3 in each case.

On to `CSc1ccc2c(c1)N(CCC1CCCCN1C)c1ccccc1S2` (centres undefined) [THIORIDAZINE], for which the EDmin in data set [1] amounted to 25 mg/kg. The compound also displayed an LD50 in data set [2] of 400 mg/kg. Also, the results for the Activity in data set [23] and in data set [24] were 1 and 3, respectively.

On to `OCCN1CCN(CC/C=C2/c3ccccc3Sc3ccc(C(F)(F)F)cc32)CC1` [Z-FLUPENTIXOL], for which the EDmin in data set [1] was determined as 3 mg/kg. This compound yielded a median lethal dose (LD50) in [2] of 300 mg/kg. Moreover, the Activity in data set [25] was 2; in data set [26], 4.

(Values after ChEMBL document CHEMBL1121581, “4-Piperazinyl-10H-thieno[2,3-b][1,5]benzodiazepines as potential neuroleptics” (J Med Chem, 1980).)
